The results in this text go back to ChEMBL document CHEMBL4665666, “Discovery and characterization of trypanocidal cysteine protease inhibitors from the 'malaria box'” (Eur J Med Chem, 2019).

Structures are written as SMILES. Calls of active or inactive are those of the source. The calls are words filed in the database; no cut-off is given here.

Data set [1] addresses T1, cathepsin S (Homo sapiens, UniProt P25774). Put plainly: Inhibition of recombinant human cathepsin S expressed in Escherichia coli at 1 uM using Z-VVR-AMC as substrate preincubated for 10 mins followed by substrate addition and measured after 15 mins by microplate reader based assay relative to control. Conditions: probe Z-VVR-AMC, in the assay text read “preincubated for 5 mins” for “preincubated for 10 mins”, time 20 min. A digest of the protocol:
(§1)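 Run with or without 5 min compound–enzyme pre-incubation. AMC fluorescence at 380/460 nm over 15 min. Inhibition relative to DMSO (2% final); E64 1 µM as positive control. Two independent experiments, each in triplicate.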

In data set [2] the target is Rhodesain (Trypanosoma brucei rhodesiense) (UniProt Q95PM0). Put plainly: Inhibition of recombinant Trypanosoma brucei rhodesain expressed in Pichia pastoris at 0.5 uM using Z-FR-AMC as substrate and measured at 12 sec interval for 5 mins without preincubation by fluorimetric analysis relative to control. An outline of the steps: (§2)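 Recombinant rhodesain or cruzain (1 nM) in 0.1 M sodium acetate pH 5.5, 0.01% Triton X-100, 1 mM β-mercaptoethanol. Compound at a single concentration, either without or after 10 min enzyme pre-incubation. Z-FR-AMC 2.5 µM, read at 340/440 nm every 12 s for 5 min. Inhibition is relative to DMSO, with E-64 as positive control. Done in duplicate (primary screen) or triplicate.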

Data set [3] concerns the target T2, cathepsin B (Rattus norvegicus, UniProt P00787). Put plainly: Inhibition of rat cathepsin B at 1 uM using Z-FR-AMC as substrate preincubated for 5 mins followed by substrate addition and measured after 15 mins by microplate reader based assay relative to control. Conditions: probe Z-FR-AMC.
Data set [4] concerns the target T1, cathepsin S. The data set can be described thus: Inhibition of recombinant human cathepsin S expressed in Escherichia coli at 1 uM using Z-VVR-AMC as substrate and measured after 15 mins without preincubation by microplate reader based assay relative to control. Conditions: probe Z-VVR-AMC.
Data set [5] concerns the target T2, cathepsin B. Put plainly: Inhibition of rat cathepsin B at 1 uM using Z-FR-AMC as substrate measured after 15 mins without preincubation by microplate reader based assay relative to control. Conditions: probe Z-FR-AMC.
Data set [6] deals with Trypanosoma cruzi. The data set can be described thus: Trypanocidal activity against Trypanosoma cruzi Y strain trypomastigotes infected in C57BL/6 mouse peritoneal macrophage assessed as reduction in number of trypomastigotes release at 50 uM and measured after day 3 to day 11 post-infection by Neubauer chamber method. In kind it is functional, organism-based. Conditions: time 11.0 day. A digest of the protocol: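 Thioglycolate-elicited peritoneal macrophages from female C57BL/6 mice, 2 × 10^5/well, infected 2 h at 37°C with Y strain trypomastigotes at 5:1 (parasite:cell) and washed. They were then held with compound (3.125–50 µM) or IFN-γ 100 ng/mL. Trypomastigotes released into the supernatant were counted in a Neubauer chamber at several days after infection. Three independent experiments, each in triplicate.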

Data set [7] deals with Cruzipain (Trypanosoma cruzi) (UniProt P25779). The data set can be described thus: Inhibition of recombinant Trypanosoma cruzi cruzain at 100 uM using Z-FR-AMC as substrate and measured at 12 sec interval for 5 mins without preincubation by fluorimetric analysis relative to control. An outline of the steps:
as §2

For data set [8], the target named is Rhodesain (Trypanosoma brucei rhodesiense) (UniProt Q95PM0). Put plainly: Inhibition of recombinant Trypanosoma brucei rhodesain expressed in Pichia pastoris at 5 uM using Z-FR-AMC as substrate and measured at 12 sec interval for 5 mins without preincubation by fluorimetric analysis relative to control. A digest of the protocol:
(§3)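 Recombinant rhodesain or cruzain (1 nM) in 0.1 M sodium acetate pH 5.5, 0.01% Triton X-100, 1 mM β-mercaptoethanol. Compound at a single concentration, either without or after 10 min enzyme pre-incubation. Inhibition is relative to DMSO, with E-64 as positive control. Done in duplicate (primary screen) or triplicate.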

Data set [9] deals with Cruzipain (Trypanosoma cruzi) (UniProt P25779). Put plainly: Inhibition of recombinant Trypanosoma cruzi cruzain at 50 uM preincubated for 10 mins in presence of 0.01% Triton X-100 relative to control. A digest of the protocol:
(§4)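 To test detergent sensitivity, cruzain was pre-incubated 10 min at room temperature with compound with no Triton X-100, 0.01% or 0.1% Triton X-100. Cleavage of Z-FR-AMC was then followed at pH 5.5 in acetate buffer. Percent inhibition was compared across detergent levels.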

Data set [10] concerns the target Rhodesain (Trypanosoma brucei rhodesiense) (UniProt Q95PM0). Put plainly: Inhibition of recombinant Trypanosoma brucei rhodesain expressed in Pichia pastoris at 5 uM using Z-FR-AMC as substrate preincubated for 10 mins followed by substrate addition and measured at 12 sec interval for 5 mins by fluorimetric analysis relative to control. Conditions: time 15.0 min. An outline of the steps:
as §3

Data set [11] concerns the target Rhodesain (Trypanosoma brucei rhodesiense, UniProt Q95PM0). The data set can be described thus: Inhibition of recombinant Trypanosoma brucei rhodesain expressed in Pichia pastoris using Z-FR-AMC as substrate and measured at 12 sec interval for 5 mins without preincubation by fluorimetric analysis. An outline of the steps:
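Rhodesain (1 nM) with Z-FR-AMC (2.5 µM) in 0.1 M sodium acetate pH 5.5, 0.01% Triton X-100, 1 mM β-mercaptoethanol, with or without 10 min enzyme-compound pre-incubation. Fluorescence read at 340/440 nm. IC50 by four-parameter nonlinear regression from at least six concentrations in triplicate, with at least two independent runs. Mean ± SEM reported.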

Data set [12] addresses Cruzipain (Trypanosoma cruzi) (UniProt P25779). Put plainly: Inhibition of recombinant Trypanosoma cruzi cruzain at 10 uM using Z-FR-AMC as substrate preincubated for 10 mins followed by substrate addition and measured at 12 sec interval for 5 mins by fluorimetric analysis relative to control. Conditions: time 15.0 min. A digest of the protocol: as §2
Data set [13] addresses Rhodesain (Trypanosoma brucei rhodesiense) (UniProt Q95PM0). The data set can be described thus: Inhibition of recombinant Trypanosoma brucei rhodesain expressed in Pichia pastoris at 100 uM using Z-FR-AMC as substrate and measured at 12 sec interval for 5 mins without preincubation by fluorimetric analysis relative to control. An outline of the steps:
(§5)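 Run with no pre-incubation or with 10 min enzyme-compound pre-incubation. Fluorescence read at 340/440 nm. Concentration was set by solubility under assay conditions. Inhibition is against DMSO, with E-64 as positive control; triplicate.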

Data set [14] concerns the target T2, cathepsin B. The data set can be described thus: Inhibition of rat cathepsin B at 50 uM using Z-FR-AMC as substrate preincubated for 5 mins followed by substrate addition and measured after 15 mins by microplate reader based assay relative to control. Conditions: probe Z-FR-AMC.
The target of data set [15] is T1, cathepsin S. Put plainly: Inhibition of recombinant human cathepsin S expressed in Escherichia coli at 50 uM using Z-VVR-AMC as substrate and measured after 15 mins without preincubation by microplate reader based assay relative to control. Conditions: probe Z-VVR-AMC. A digest of the protocol:
as §1

In data set [16] the target is Rhodesain (Trypanosoma brucei rhodesiense) (UniProt Q95PM0). Put plainly: Inhibition of recombinant Trypanosoma brucei rhodesain expressed in Pichia pastoris at 100 uM using Z-FR-AMC as substrate preincubated for 10 mins followed by substrate addition and measured at 12 sec interval for 5 mins by fluorimetric analysis relative to control. Conditions: time 15.0 min. An outline of the steps: as §5

Data set [17] has the same target. The data set can be described thus: Inhibition of recombinant Trypanosoma brucei rhodesain expressed in Pichia pastoris at 10 uM using Z-FR-AMC as substrate and measured at 12 sec interval for 5 mins without preincubation by fluorimetric analysis relative to control. A digest of the protocol:
as §2

The target of data set [18] is Cruzipain (Trypanosoma cruzi) (UniProt P25779). The data set can be described thus: Inhibition of recombinant Trypanosoma cruzi cruzain at 10 uM using Z-FR-AMC as substrate and measured at 12 sec interval for 5 mins without preincubation by fluorimetric analysis relative to control. An outline of the steps:
as §2

Data set [19] deals with T1, cathepsin S. The data set can be described thus: Inhibition of recombinant human cathepsin S expressed in Escherichia coli at 50 uM using Z-VVR-AMC as substrate preincubated for 10 mins followed by substrate addition and measured after 15 mins by microplate reader based assay relative to control. Conditions: probe Z-VVR-AMC, in the assay text read “preincubated for 5 mins” for “preincubated for 10 mins”, time 20 min. A digest of the protocol:
as §1

The target in data set [20] is T2, cathepsin B. Put plainly: Inhibition of rat cathepsin B at 50 uM using Z-FR-AMC as substrate measured after 15 mins without preincubation by microplate reader based assay relative to control. Conditions: probe Z-FR-AMC. An outline of the steps: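 Rat cathepsin B (20 nM) at 25°C in 100 mM sodium phosphate, 100 mM NaCl, 1 mM EDTA, 1 mM DTT, 0.01% CHAPS. Compound pre-incubated 0 or 5 min with enzyme; Z-FR-AMC 50 µM, ex 380/em 440 nm, monitored 15 min. Inhibition is versus 2% DMSO, with 1 µM E64 control. Two independent experiments in triplicate.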

The target of data set [21] is T3, Cruzipain (Trypanosoma cruzi, UniProt P25779). The data set can be described thus: Inhibition of recombinant Trypanosoma cruzi cruzain using Z-FR-AMC as substrate and measured at 12 sec interval for 5 mins without preincubation by fluorimetric analysis. An outline of the steps: (§6)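 Cruzain (recombinant, 1 nM) in 0.1 M sodium acetate pH 5.5 with 0.01% Triton X-100 and 1 mM β-mercaptoethanol; Z-FR-AMC 2.5 µM, read at 340/440 nm every 12 s for 5 min, with or without 10 min enzyme–compound pre-incubation. […] For mechanism and Ki, 0.3–20.0 µM substrate and five inhibitor levels were used, with Lineweaver-Burk plots.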

Data set [22] concerns the target Rhodesain (Trypanosoma brucei rhodesiense) (UniProt Q95PM0). The data set can be described thus: Inhibition of recombinant Trypanosoma brucei rhodesain expressed in Pichia pastoris at 10 uM using Z-FR-AMC as substrate preincubated for 10 mins followed by substrate addition and measured at 12 sec interval for 5 mins by fluorimetric analysis relative to control. Conditions: time 15.0 min. An outline of the steps: as §2

The target in data set [23] is Cruzipain (Trypanosoma cruzi) (UniProt P25779). The data set can be described thus: Inhibition of recombinant Trypanosoma cruzi cruzain at 5 uM using Z-FR-AMC as substrate preincubated for 10 mins followed by substrate addition and measured at 12 sec interval for 5 mins by fluorimetric analysis relative to control. Conditions: time 15.0 min. An outline of the steps:
as §3

For data set [24], the target named is T3, Cruzipain. Put plainly: Competitive inhibition of recombinant Trypanosoma cruzi cruzain by Lineweaver-Burk plot analysis. An outline of the steps: as §6
The target in data set [25] is Cruzipain (Trypanosoma cruzi) (UniProt P25779). The data set can be described thus: Inhibition of recombinant Trypanosoma cruzi cruzain at 50 uM preincubated with enzyme for 5 mins followed by substrate addition in absence of BSA relative to control. A digest of the protocol:
(§7)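 For BSA sensitivity, compound was held 5 min with BSA (2 mg/mL in 0.001% Triton X-100), then 5 min with 1 nM cruzain, before substrate was added and activity monitored. Parallel runs omitted BSA under otherwise identical conditions.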

Data set [26] has the same target. Put plainly: Inhibition of recombinant Trypanosoma cruzi cruzain at 50 uM preincubated for 10 mins in absence of Triton X-100 relative to control. An outline of the steps: as §4
Data set [27] shares this target. The data set can be described thus: Inhibition of recombinant Trypanosoma cruzi cruzain at 5 uM using Z-FR-AMC as substrate and measured at 12 sec interval for 5 mins without preincubation by fluorimetric analysis relative to control. An outline of the steps: as §3
The target is the same in data set [28]. The data set can be described thus: Inhibition of recombinant Trypanosoma cruzi cruzain at 100 uM using Z-FR-AMC as substrate preincubated for 10 mins followed by substrate addition and measured at 12 sec interval for 5 mins by fluorimetric analysis relative to control. Conditions: time 15.0 min. An outline of the steps: as §2
The target is the same in data set [29]. Put plainly: Inhibition of recombinant Trypanosoma cruzi cruzain at 50 uM preincubated with BSA for 5 mins followed by incubation with enzyme for 5 mins followed by substrate addition relative to control. Conditions: time 10.0 min. A digest of the protocol:
as §7

Data set [30] has the same target. The data set can be described thus: Inhibition of recombinant Trypanosoma cruzi cruzain at 50 uM preincubated for 10 mins in presence of 0.1% Triton X-100 relative to control. An outline of the steps: as §4

T2 sequence (P00787 whole entry): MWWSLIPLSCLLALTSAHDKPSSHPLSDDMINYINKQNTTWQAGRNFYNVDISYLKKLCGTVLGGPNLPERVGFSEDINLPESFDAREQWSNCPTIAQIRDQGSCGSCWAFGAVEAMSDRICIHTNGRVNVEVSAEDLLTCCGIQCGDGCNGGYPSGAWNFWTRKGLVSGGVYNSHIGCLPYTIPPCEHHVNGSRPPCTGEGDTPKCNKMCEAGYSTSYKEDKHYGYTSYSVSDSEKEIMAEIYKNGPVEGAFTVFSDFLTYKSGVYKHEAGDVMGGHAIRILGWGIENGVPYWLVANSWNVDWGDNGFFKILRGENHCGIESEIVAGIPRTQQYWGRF
Rhodesain (Trypanosoma brucei rhodesiense), sequence (Q95PM0 1-450): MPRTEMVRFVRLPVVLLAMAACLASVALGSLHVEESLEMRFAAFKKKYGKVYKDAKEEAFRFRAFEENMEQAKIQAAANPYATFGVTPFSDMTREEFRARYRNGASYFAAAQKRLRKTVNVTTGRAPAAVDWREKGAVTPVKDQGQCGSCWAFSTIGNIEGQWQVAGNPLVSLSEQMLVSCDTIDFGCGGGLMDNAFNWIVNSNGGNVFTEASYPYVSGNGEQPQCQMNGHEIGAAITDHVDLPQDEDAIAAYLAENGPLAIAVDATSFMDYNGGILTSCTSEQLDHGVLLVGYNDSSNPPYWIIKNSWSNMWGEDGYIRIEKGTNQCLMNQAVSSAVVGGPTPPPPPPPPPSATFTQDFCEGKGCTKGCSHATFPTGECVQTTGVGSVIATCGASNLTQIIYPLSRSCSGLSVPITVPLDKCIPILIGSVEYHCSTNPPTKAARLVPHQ
T1 sequence (P25774 whole entry): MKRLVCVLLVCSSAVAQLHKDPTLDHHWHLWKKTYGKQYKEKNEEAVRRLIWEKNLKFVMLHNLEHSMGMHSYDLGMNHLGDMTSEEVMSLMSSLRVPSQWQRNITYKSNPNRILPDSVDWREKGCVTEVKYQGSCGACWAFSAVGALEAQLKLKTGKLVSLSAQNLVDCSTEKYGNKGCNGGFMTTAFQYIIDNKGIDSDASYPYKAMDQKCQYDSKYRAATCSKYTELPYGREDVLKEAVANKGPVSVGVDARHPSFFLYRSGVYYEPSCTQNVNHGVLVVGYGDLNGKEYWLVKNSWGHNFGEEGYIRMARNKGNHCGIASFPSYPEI
Cruzipain (Trypanosoma cruzi), sequence (P25779 123-467 limits assumed): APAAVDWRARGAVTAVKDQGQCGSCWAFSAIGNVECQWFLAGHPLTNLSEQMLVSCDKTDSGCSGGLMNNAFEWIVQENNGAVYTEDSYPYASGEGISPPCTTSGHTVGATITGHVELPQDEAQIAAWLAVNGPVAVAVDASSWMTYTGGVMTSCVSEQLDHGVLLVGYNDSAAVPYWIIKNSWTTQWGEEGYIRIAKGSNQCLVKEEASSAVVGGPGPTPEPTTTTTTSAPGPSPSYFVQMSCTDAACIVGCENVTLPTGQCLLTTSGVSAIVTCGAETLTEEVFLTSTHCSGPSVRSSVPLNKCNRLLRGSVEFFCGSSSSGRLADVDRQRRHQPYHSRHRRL
T3 sequence (P25779 whole entry): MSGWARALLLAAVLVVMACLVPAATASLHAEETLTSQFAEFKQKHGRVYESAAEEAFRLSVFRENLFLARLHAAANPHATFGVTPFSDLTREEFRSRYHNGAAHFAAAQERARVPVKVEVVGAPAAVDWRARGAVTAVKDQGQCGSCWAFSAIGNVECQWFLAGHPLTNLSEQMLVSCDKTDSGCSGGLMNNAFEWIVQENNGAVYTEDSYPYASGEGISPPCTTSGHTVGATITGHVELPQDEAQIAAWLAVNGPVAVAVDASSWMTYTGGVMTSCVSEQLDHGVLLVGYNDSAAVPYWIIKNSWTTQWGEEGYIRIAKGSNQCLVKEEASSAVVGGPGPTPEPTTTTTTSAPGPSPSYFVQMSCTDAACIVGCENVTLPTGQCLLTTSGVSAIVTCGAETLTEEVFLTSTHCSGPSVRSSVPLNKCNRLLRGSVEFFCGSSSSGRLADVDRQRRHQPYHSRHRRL
Rhodesain, sequence (Q95PM0 whole entry): as the sequence (Q95PM0 1-450) above

With `CC(C)C[C@H](NC(=O)[C@H]1O[C@@H]1C(=O)O)C(=O)NCCCCN=C(N)N` [E-64], the inhibition (commonly the percentage by which the read-out fell short of the control) at 0.25 h, 1 µM in data set [1] was determined as 99.9%; in data set [3], 100%; in [4], 99.9%; in data set [5], 99.1%. Moreover, the inhibition in [2] was found to be 36%.
Regarding `c1ccc(CNc2nc(Nc3ccccc3)nc3ccccc23)cc1`, the outcome in data set [6] was Active. Besides, the inhibition came to 91% in [7]; 67.1% in data set [8]; 89.8% in data set [9]; 82.8% in [10]; 57% in [12]; 85% in data set [13]. For the same compound, the inhibition amounted to 94% in data set [16]; 14% in [17]; 62% in data set [18]; 9% in data set [22]; 82.3% in [23]; 70.2% in data set [25]. Further, the inhibition in data set [26] was determined as 82.4%; in [27], 70.8%; in data set [28] it was 90%; in data set [29], 64.4%; in data set [30] it was 28.1%. Further, the results for the IC50 in [11] and in data set [21] were 30 µM and 9 µM, respectively. In addition, the inhibition at 0.25 h, 50 µM in data set [14] was 27.5%; in data set [15] it was 14.8%; in data set [19], 4.5%; in data set [20] it was 28.6%. In addition, the Ki (as a rule, the dissociation constant of the complex between target and ligand, obtained from inhibition or displacement) in data set [24] stood at 1.4 µM.
